Consider two compounds from publication PMC3103858 (Chemistry & biology, 2011).

The subject of data set [1] is p53-dependent p21 luciferase activity. Kind of data set: p21 luciferase assay of doxorubicin-induced p53 activation in U2OS cells. The format is cell-based, human.
A further data set deals with U2OS cells. Kind of data set: BRDU incorporation cell cycle assay. The format is cell-based, human. In outline: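 U2OS cells in DMEM with 10% FBS were seeded at 1×10^5/ml. After 12 h, they got test compound (50 μM) with or without doxorubicin (5 μM); DMSO and untreated cells were controls. BrdU was added for the 24 h treatment. Cells were fixed, probed with anti-BrdU antibody, then peroxidase. Colour was developed with TMB, stopped, and read as OD at 450 nm.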

Data set [2] has as its system p53. Kind of data set: western blot analysis of doxorubicin-treated U2OS cells. The format is cell-based, human. In outline:
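U2OS cells were grown in DMEM with 10% FBS and antibiotics, then exposed 24 h to doxorubicin ± test compound (50 or 100 μM). Lysates were sonicated and cleared at 14,000 rpm for 30 min at 4°C. 30–50 μg protein was run on SDS-PAGE and moved to nitrocellulose, blocked in 5% milk/PBS, probed with primary then HRP secondary (60 min, RT), and developed by ECL.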
Background: Immunoblotting shows a protein as a band on a membrane.

The target of another data set is p53 binding to CBP (Homo sapiens, UniProt Q92793). Kind of data set: HA-CBP and Flag-p53 pull-down assay in HEK 293T cells. The format is cell-based. To be noted: HA-CBP and Flag-p53 over-expressed in 293T cells, doxorubicin treatment. In short, it runs like this: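 HEK 293T cells were co-transfected with HA-CBP and Flag-p53 (Fugene 6), then treated with test compound at several concentrations, with or without doxorubicin. CBP was immunoprecipitated on HA-agarose beads. Co-precipitated p53 was detected by western blot with anti-Flag antibody.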

In a further data set the test system is p53 target genes. Kind of data set: RT-PCR array analysis of p53 target genes in U2OS cells. The format is cell-based, human.
Data set [3] concerns primary neonatal rat cardiomyocytes. Kind of data set: TUNEL apoptosis assay in cardiomyocytes. The format is cell-based. In short, it runs like this:
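Ventricular myocytes came from 1–2-day-old Sprague-Dawley rats: trypsin overnight at 4°C, collagenase 45 min at 37°C, two preplating rounds. Cells were grown in DMEM/F12 with 10% horse serum and 5% FCS, switched after 48 h to DMEM/F12 with 1% ITS and 0.1% BSA. Doxorubicin was given 24 h ± test compound. Cells on coverslips were fixed in 4% PFA/PBS, permeabilised with 0.5% Tween 20 for 10 min, and TUNEL-labelled with FITC-nucleotide. Triplicates on three days.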

Data set [4] concerns p53. Kind of data set: immunoblot of doxorubicin-treated cardiomyocytes. The format is cell-based. To be noted: primary neonatal rat cardiomyocytes. In outline:
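Neonatal rat ventricular myocytes (1–2-day-old Sprague-Dawley pups) were isolated by trypsin then collagenase digestion and enriched by two preplating rounds. They were cultured in DMEM/F12 with 10% horse serum and 5% FCS, then after 48 h in DMEM/F12 with 1% ITS and 0.1% BSA. Cells were exposed to doxorubicin with or without test compound and immunoblotted for activated p53 and H2AX Ser139 phosphorylation.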

Another data set relates to CBP/p300. The format is biochemical. To be noted: histone H3 peptide substrate; data not shown.
[5] abbreviates: U2OS cells, 50 or 100 μM, 24 hours.
The mark [6] stands for this setting: nuclear extracts from U2OS cells.

Sequence of p53 binding to CBP (Q92793 whole entry): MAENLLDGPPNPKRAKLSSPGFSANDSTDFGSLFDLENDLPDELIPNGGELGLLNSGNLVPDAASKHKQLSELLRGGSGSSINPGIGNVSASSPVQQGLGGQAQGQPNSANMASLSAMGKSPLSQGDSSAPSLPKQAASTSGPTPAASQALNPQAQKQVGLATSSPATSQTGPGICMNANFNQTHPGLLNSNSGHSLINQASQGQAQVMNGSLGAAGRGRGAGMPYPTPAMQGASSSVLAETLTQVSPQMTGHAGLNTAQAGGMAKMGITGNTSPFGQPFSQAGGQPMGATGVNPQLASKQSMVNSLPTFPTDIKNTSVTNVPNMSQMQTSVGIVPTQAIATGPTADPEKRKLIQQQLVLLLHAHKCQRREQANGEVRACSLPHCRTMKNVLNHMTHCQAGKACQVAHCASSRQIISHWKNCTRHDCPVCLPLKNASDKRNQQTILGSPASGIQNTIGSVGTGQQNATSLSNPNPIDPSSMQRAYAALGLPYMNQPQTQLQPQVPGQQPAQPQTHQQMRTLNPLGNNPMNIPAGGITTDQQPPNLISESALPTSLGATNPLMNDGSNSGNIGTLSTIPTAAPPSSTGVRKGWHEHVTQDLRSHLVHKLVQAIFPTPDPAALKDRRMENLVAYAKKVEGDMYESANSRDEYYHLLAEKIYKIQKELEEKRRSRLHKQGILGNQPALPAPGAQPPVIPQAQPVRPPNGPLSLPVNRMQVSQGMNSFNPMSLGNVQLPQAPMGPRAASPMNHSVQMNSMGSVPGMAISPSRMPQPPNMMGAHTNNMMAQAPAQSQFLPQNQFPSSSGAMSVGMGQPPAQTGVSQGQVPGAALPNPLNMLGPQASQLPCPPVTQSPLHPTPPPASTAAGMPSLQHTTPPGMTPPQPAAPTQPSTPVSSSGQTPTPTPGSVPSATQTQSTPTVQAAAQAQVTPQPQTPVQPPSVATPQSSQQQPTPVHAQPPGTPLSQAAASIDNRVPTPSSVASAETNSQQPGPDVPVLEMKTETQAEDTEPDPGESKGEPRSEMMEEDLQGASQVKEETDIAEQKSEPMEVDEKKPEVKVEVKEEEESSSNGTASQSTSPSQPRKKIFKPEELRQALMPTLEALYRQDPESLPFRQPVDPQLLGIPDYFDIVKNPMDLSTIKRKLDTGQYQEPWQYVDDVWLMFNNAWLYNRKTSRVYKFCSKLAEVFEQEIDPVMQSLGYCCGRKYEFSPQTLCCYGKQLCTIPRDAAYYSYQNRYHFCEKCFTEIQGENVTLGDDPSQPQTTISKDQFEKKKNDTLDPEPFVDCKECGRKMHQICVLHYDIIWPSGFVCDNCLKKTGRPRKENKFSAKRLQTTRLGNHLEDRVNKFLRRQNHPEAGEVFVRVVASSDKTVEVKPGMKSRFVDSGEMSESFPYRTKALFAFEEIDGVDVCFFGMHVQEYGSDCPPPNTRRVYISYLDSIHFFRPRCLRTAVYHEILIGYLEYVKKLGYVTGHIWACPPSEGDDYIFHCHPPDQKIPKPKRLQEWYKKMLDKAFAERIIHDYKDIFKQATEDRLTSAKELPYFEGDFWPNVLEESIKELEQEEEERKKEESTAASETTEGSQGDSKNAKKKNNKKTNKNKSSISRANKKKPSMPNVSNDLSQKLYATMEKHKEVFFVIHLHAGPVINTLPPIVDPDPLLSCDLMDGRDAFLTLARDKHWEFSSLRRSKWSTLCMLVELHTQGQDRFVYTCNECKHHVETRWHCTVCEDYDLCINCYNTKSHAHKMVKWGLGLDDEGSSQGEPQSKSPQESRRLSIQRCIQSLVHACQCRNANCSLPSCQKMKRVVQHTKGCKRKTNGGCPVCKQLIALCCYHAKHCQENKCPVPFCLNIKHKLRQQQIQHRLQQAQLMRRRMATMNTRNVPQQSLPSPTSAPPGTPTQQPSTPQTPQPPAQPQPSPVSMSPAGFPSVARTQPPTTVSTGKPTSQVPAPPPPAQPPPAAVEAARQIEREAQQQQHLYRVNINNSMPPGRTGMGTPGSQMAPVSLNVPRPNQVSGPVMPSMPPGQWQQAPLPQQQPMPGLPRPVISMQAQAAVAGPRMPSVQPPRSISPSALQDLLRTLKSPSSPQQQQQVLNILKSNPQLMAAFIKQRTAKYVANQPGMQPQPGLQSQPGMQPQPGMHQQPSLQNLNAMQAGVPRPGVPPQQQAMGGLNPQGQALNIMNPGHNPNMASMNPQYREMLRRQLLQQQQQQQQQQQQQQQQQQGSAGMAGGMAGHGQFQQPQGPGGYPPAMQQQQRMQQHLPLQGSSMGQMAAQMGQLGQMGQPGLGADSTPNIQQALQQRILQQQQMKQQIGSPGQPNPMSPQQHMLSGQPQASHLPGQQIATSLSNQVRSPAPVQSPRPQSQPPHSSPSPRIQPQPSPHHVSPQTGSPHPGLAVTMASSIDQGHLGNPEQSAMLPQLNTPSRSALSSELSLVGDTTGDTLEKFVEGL

As usually defined, the IC50 is the midpoint of a concentration-inhibition curve. Consider `Cc1cc(N=Nc2cc(S(=O)(=O)O)c(C)cc2C)c(N)cc1O` [Ischemin / MS120, 5-(2-amino-4-hydroxy-5-methyl-phenylazo)-2,4-dimethyl-benzenesulfonic acid], for which, in data set [1] (Homo sapiens, U2OS, read-out: IC50 inhibition of p53-induced p21 activation), the IC50 is 5 µM. Moreover, in data set [1] (U2OS cells, doxorubicin, 50 μM), the “suppression of p21 expression” value was “nearly completely suppresses”. Further, the “prevention of doxorubicin-induced cell cycle arrest (BRDU incorporation)” value in the data set on U2OS cells (50 μM compound, doxorubicin 5 μM, U2OS cells, 24 hours) is recorded as “almost completely prevented”. The “toxicity to the cells” value with U2OS cells (U2OS cells, 50 μM) is “not toxic”. In the data set on p53 [2] (setting [5]), the “expression of p53 target genes p21, PUMA and 14-3-3s induced by doxorubicin” value is “significantly decreased”; the “levels of p53 protein, p53S15p and p53K382ac induced by doxorubicin” value is “marked reduction”. For the same compound, in the data set on p53 [2] (U2OS cells, doxorubicin), the “level or functional phosphorylation state of ATM and CHK1” value is given as “did not affect”. For the same compound, in the data set with p53 [2] (setting [6]), the “H3 acetylation at Lys9” value is “decrease” and the “histone H3 phosphorylation at Ser10” value is given as “increase”. On p53 binding to CBP, the “inhibition of p53 binding to CBP” value is reported as “inhibiting in a dose-dependent manner”. Besides, the “doxorubicin-induced expression of p53 target genes (CCNE2, CCNG2, CDC2, CDC25A, CDKN1A, CDKN2A, GADD45A, E2F1, E2F3, PCNA, SESN1, SESN2)” value with p53 target genes is “differentially reduce”. Also, the “toxicity of its own” value in data set [3] is recorded as “no toxicity of its own”. Also, the “inhibition of doxorubicin-induced apoptosis” value in data set [3] (doxorubicin 24 hours) was “effectively inhibit”. In the data set on p53 [4], the “doxorubicin induced p53 activation” value is reported as “able to inhibit”. For the same compound, the “H2AX phosphorylation at Ser139” value in the data set on p53 [4] (doxorubicin) is given as “did not alter”. Further, the “direct inhibition of lysine acetyltransferase activity” value with CBP/p300 is on record as “ruled out”.
Consider `COc1cccc2c1C(=O)c1c(O)c3c(c(O)c1C2=O)C[C@@](O)(C(=O)CO)C[C@@H]3O[C@H]1C[C@H](N)[C@H](O)[C@H](C)O1` [doxorubicin, reference compound], for which the “decrease of BRDU incorporation” value in the data set on U2OS cells (doxorubicin treatment of U2OS cells) worked out at 45%.
